{
  "source": "paper PMC11904669",
  "about": "(ACS Omega, 2025)",
  "key": {"[1]": {"tested_on": "α-SMA", "experiment": "Western blot of α-SMA in TGF-β-induced LX2 cells", "format": "cell-based, human", "conditions": "TGF-β-treated LX2 cells, 10 μM, 24 h, Western blot (Figure 4)", "in_short": "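LX2 human hepatic stellate cells were grown in DMEM with 10% FBS and 1% penicillin-streptomycin at 37 °C, 5% CO2. Cells were induced with TGF-β (10 ng/mL) with or without 10 μM test compound for 24 h. Lysates in RIPA buffer were BCA-quantified, run on SDS-PAGE and transferred to PVDF. Primary antibody was applied overnight at 4 °C, then ECL detection. Densitometry was normalized to GAPDH; n = 3.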"}, "[2]": {"tested_on": "CCl4-induced liver fibrosis model", "experiment": "Serum AST, CCl4-induced liver fibrosis model", "format": "in vivo, mouse", "conditions": "CCl4 mice, 250 μg/kg i.p. daily for 4 weeks", "in_short": "(§1)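 CCl4 (20% in corn oil, s.c., every 2 days, 8 weeks) fibrotic male C57BL/6J mice received test compound 250 μg/kg i.p. daily for the last 4 weeks. After the final dose, mice were fasted 9 h and euthanized 8 h later. Blood was drawn retro-orbitally under anesthesia and spun at 1000g for 15 min; serum was stored at −80 °C. ALT or AST was measured by commercial kit; n = 5.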"}, "[3]": {"tested_on": "COL1α1", "experiment": "Western blot of COL1α1", "format": "cell-based, human", "conditions": "TGF-β-treated LX2 cells, 10 μM, 24 h, Western blot (Figure 4)"}, "[4]": {"tested_on": "CCl4-induced liver fibrosis model", "experiment": "SOD in liver tissue, CCl4-induced liver fibrosis model", "format": "in vivo, mouse", "conditions": "CCl4 mice, 250 μg/kg i.p. daily for 4 weeks, n = 5"}, "[5]": {"tested_on": "CCl4-induced liver fibrosis model", "experiment": "GSH in liver tissue, CCl4-induced liver fibrosis model", "format": "in vivo, mouse", "conditions": "CCl4 mice, 250 μg/kg i.p. daily for 4 weeks, n = 5"}, "[6]": {"tested_on": "p-Smad3", "experiment": "Western blot of p-Smad3/Smad3 in liver, CCl4-induced liver fibrosis model", "format": "in vivo, mouse", "conditions": "CCl4 mice, 250 μg/kg i.p. daily for 4 weeks", "in_short": "(§2)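 Male C57BL/6J mice with CCl4 fibrosis (20% in corn oil s.c., every 2 days, 8 weeks) received test compound 250 μg/kg i.p. daily over the final 4 weeks. Liver tissue was snap-frozen and stored at −80 °C, then lysed in RIPA buffer and BCA-quantified. Samples went through SDS-PAGE and PVDF transfer, overnight primary antibody at 4 °C, and ECL. Phospho-protein densitometry was normalized to GAPDH; n = 5.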"}, "[7]": {"tested_on": "C57BL/6J mice", "experiment": "General observation of mice during peptide treatment", "format": "in vivo, mouse", "conditions": "CCl4 mice, 250 μg/kg i.p. daily for 4 weeks", "in_short": "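Male C57BL/6J mice (6–8 wk, 20–24 g) received 20% CCl4 in corn oil s.c. (5 mL/kg) every 2 days for 8 weeks, with corn-oil-injected controls. Test compound was given i.p. at 250 μg/kg daily over the last 4 weeks. Appearance, behavior and food intake were observed, and body weight was monitored (n = 5−7).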"}, "[8]": {"tested_on": "CCl4-induced liver fibrosis model", "experiment": "Serum ALT, CCl4-induced liver fibrosis model", "format": "in vivo, mouse", "conditions": "CCl4 mice, 250 μg/kg i.p. daily for 4 weeks", "in_short": "as §1"}, "[9]": {"tested_on": "CCl4-induced liver fibrosis model", "experiment": "Liver histology", "format": "in vivo, mouse", "conditions": "CCl4 mice, 250 μg/kg i.p. daily for 4 weeks", "in_short": "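CCl4 model: male C57BL/6J mice, s.c. 20% CCl4 in corn oil every 2 days for 8 weeks, test compound 250 μg/kg i.p. daily during the last 4 weeks. Livers were fixed in 10% formaldehyde, deparaffinized and rehydrated. Sections got H&E, Sirius red (10 fields at 20× per liver) and IHC for α-SMA and COL1α1. Positive area was quantified excluding large bile ducts and vessels; n = 5.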"}, "[10]": {"tested_on": "p-ERK", "experiment": "Western blot of p-Erk/Erk in liver, CCl4-induced liver fibrosis model", "format": "in vivo, mouse", "conditions": "CCl4 mice, 250 μg/kg i.p. daily for 4 weeks", "in_short": "as §2"}, "[11]": {"tested_on": "CCl4-induced liver fibrosis model", "experiment": "Hydroxyproline in liver tissue, CCl4-induced liver fibrosis model", "format": "in vivo, mouse", "conditions": "CCl4 mice, 250 μg/kg i.p. daily for 4 weeks, n = 5", "in_short": "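Liver fibrosis was induced in male C57BL/6J mice (6–8 wk) by s.c. 20% CCl4 in corn oil (5 mL/kg) every 2 days for 8 weeks, with corn-oil controls. Test compound was given at 250 μg/kg i.p. daily for the final 4 weeks. Livers were snap-frozen in liquid nitrogen, kept at −80 °C, and assayed for hydroxyproline; n = 5.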"}, "[12]": {"experiment": "Serum stability analysis", "format": "in vitro ADME", "in_short": "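Peptide (5 mM) was incubated in mouse serum at 37 °C for 0, 0.25, 1, 2, 4, 8, 16 and 24 h. Reactions were quenched with ice-cold acetonitrile, vortexed 10 s and left 1 min. Water containing 1% TFA was then added, the mix was centrifuged at 13,000g for 10 min, and the supernatant was collected for analysis.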"}, "[13]": {"tested_on": "FN and COL1α1", "experiment": "Western blot of FN and COL1α1 in TGF-β-induced LX2 cells", "format": "cell-based, human", "conditions": "10 μM"}, "[14]": {"tested_on": "LX2 cells", "experiment": "CCK-8 assay of cell growth", "format": "cell-based, human", "conditions": "high concentration 64.0 μM"}},
  "note": "*1 amine or outer side, *2 acyl side, *3 side chain or, on linkers, in order; H or OH if unused. Where a SMILES comes first, the peptide text is derived from it. Where no end group is shown, it is not given here. Side-chain parts run from the residue outwards. The star is where a group is joined. C20 diacid = O=C(O)CCCCCCCCCCCCCCCCCCC(=O)*; γGlu = O=C(O)[C@H](CCC(=O)[*:2])N[*:1]; PEG2 = NCCOCCOCCC(=O)O",
  "data": [
    {"compound": "CC(C)C[C@H](NC(=O)[C@@H]1CCCN1C(=O)[C@H](Cc1ccccc1)NC(=O)CNC(=O)[C@@H]1CCCN1C(=O)[C@H](C)NC(=O)[C@H](CCCCNC(=O)CCOCCOCCNC(=O)CCOCCOCCNC(=O)CC[C@H](NC(=O)CCCCCCCCCCCCCCCCCCC(=O)O)C(=O)O)NC(=O)CNC(=O)[C@H](Cc1ccccc1)NC(=O)[C@@H](N)[C@@H](C)O)C(=O)NCC(=O)N[C@@H](CO)C(N)=O", "note": "[S6-FA] (H-TFGK([PEG2-PEG2-γGlu-C20 diacid])APGFPLGS-NH2)", "values": [
      {"measurement": "expression of α-SMA", "setting": "[1]", "result": "conspicuously decreased"},
      {"measurement": "AST serum level", "setting": "[2]", "result": "remarkably reduced"},
      {"measurement": "expression of COL1α1", "setting": "[3]", "result": "conspicuously decreased"},
      {"measurement": "content of SOD in liver tissue versus CCl4 group", "setting": "[4]", "result": "significantly higher"},
      {"measurement": "content of GSH in liver tissue versus CCl4 group", "setting": "[5]", "result": "significantly higher"},
      {"measurement": "phosphorylation of Smad3 in liver", "setting": "[6]", "result": "effectively inhibited"},
      {"measurement": "appearance, behavior, food intake, body weight", "setting": "[7]", "result": "no abnormalities"},
      {"measurement": "ALT serum level", "setting": "[8]", "result": "remarkably reduced"},
      {"measurement": "collagen deposition (Sirius red)", "setting": "[9]; n = 5", "result": "more efficacious outcomes in reducing collagen deposition compared to T6-S"},
      {"measurement": "fibrosis markers α-SMA and COL1α1 (IHC)", "setting": "[9]; versus control group and T6-S group", "result": "notably lower"},
      {"measurement": "phosphorylation of ERK in liver", "setting": "[10]", "result": "effectively inhibited"},
      {"measurement": "HYP content in liver tissue", "setting": "[11]", "result": "significantly decreased"},
      {"measurement": "half-life at 5 mM", "setting": "[12]; mouse", "result": "~24", "unit": "h"}
    ]},
    {"compound": "CC(C)C[C@@H]1NC(=O)[C@@H]2CCCN2C(=O)[C@H](Cc2ccccc2)NC(=O)CNC(=O)[C@@H]2CCCN2C(=O)[C@H](C)NC(=O)CNC(=O)CNC(=O)[C@H](Cc2ccccc2)NC(=O)[C@H]([C@@H](C)O)NC(=O)[C@H](CO)NC(=O)CNC1=O", "note": "[S19] (cyclo(APGFPLGSTFGG))", "values": [
      {"measurement": "effect on expression of FN and COL1α1", "setting": "[13]", "result": "diminished the inhibitory impacts"}
    ]},
    {"compound": "TFGGAPGFPLGS [T6-S]", "values": [
      {"measurement": "growth of LX2 cells (CCK-8)", "setting": "[14]", "result": "did not affect the growth"},
      {"measurement": "peptide detectable by HPLC after incubation in serum", "setting": "[12]; mouse serum, 37 °C, 5 mM peptide, RP-HPLC-MS, 1 h", "result": 50, "unit": "%"}
    ]},
    {"compound": "TFGGAPGFPLGSPLSSVFPR [T6, reference compound]", "values": [
      {"measurement": "growth of LX2 cells (CCK-8)", "setting": "[14]", "result": "did not affect the growth"}
    ]},
    {"compound": "TFGKAPGFPLGS [S6]", "values": [
      {"measurement": "appearance, behavior, food intake, body weight", "setting": "[7]", "result": "no abnormalities"}
    ]}
  ]
}
